Data as given in ChEMBL document CHEMBL4400548, “Structure-Based in Silico Screening Identifies a Potent Ebolavirus Inhibitor from a Traditional Chinese Medicine Library” (J Med Chem, 2019).
pIC50: −log10 of the molar value. Calls of active or inactive are those of the source. No cut-off for these calls is given here.

Key:
[1] = system: Ebola virus - Zaire (1995); assay: Binding affinity to recombinant Ebola virus Zaire Mayinga-76 Envelope glycoprotein assessed as change in melting temperature up to 500 uM by SYPRO-dye based thermal shift assay
Ebolavirus = assay: Antiviral activity against HIV-1-derived Ebolavirus pseudoparticle infected in human TZM-bl cells after 48 hrs by beta-gal based reporter assay; format: functional, organism-based; conditions: Orthoebolavirus
Outline: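 TZM-bl cells were plated at 2 × 10^4 per well 24 h ahead and chilled on ice. EBOVpp (1 in 10 dilution) was spinoculated at 2100g for 30 min at 4 °C, then removed with a PBS wash. Compound (100–0.125 μM) was added in DMEM/5% FBS for 48 h at 37 °C. Cells were fixed in 2% PFA, X-gal stained and imaged for infected/total cells. Triplicate runs; sigmoidal fit for IC50.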

Compound | Activity [1] | pIC50 (Ebolavirus) | IC80 (Ebolavirus) [nM]
COc1ccc(CC(=O)c2c(C)cc(O)cc2O)cc1 | inactive | – | –
N#Cc1cc(N)ccc1Sc1cccc(C(F)(F)F)c1 | inactive | – | –
CN(C)CCOc1ccc(/C(=C(/CCCl)c2ccccc2)c2ccccc2)cc1 [TOREMIFENE] | – | 7.05 | 3000
O=C(/C=C/c1cc(Br)cc2c1OCOC2)c1cc(F)ccc1O | inactive | – | –
Cc1[nH]nc(-c2ccc(OCCN3CCC(C(N)=O)CC3)cc2O)c1-c1ccc(Cl)cc1 | Active | 7.30 | 390
NC(=O)C1CCN(CCOc2ccc(-c3n[nH]cc3-c3ccccc3)c(O)c2)CC1 | Active | 5.51 | 50000
Nc1ccc(SSc2ccc(N)cc2)cc1 | inactive | – | –
O=C(/C=C/C1=Cc2ccccc2OC1)c1ccc(O)cc1 | inactive | – | –
